Measurements from article PMC6045484 (ACS Omega, 2018).
Converted amounts (≈) assume the structure as drawn.

How the values were obtained:
[1] = tested on: P. falciparum (D6); assay: in vitro antimalarial activity, plasmodial LDH; assay type: cell-based, Plasmodium falciparum; conditions: Plasmodium falciparum, D6, 72 h, read-out: P. falciparum (D6) IC50
[2] = tested on: P. falciparum (W2); assay: in vitro antimalarial activity, plasmodial LDH; assay type: cell-based, Plasmodium falciparum; conditions: Plasmodium falciparum, W2, 72 h, read-out: P. falciparum (W2) IC50, CQ-resistant W2 strain, 72 h
Method in brief: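 P. falciparum-infected erythrocytes (2% parasitemia, 2% hematocrit) in RPMI 1640 with 10% human serum and 60 μg/mL amikacin. Exposed to test compound dilutions for 72 h at 37 °C under 90% N2/5% O2/5% CO2. LDH measured with Malstat reagent (30 min, room temperature), then NBT/PES for 1 h in the dark, stopped with 5% acetic acid, read at 650 nm. IC50 from dose-response curves.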

[3] = tested on: SK-MEL, KB, BT-549, SK-OV-3, VERO and LLC-PK1 cells; assay: cytotoxicity, neutral red uptake assay; assay type: cell-based, mammalian; conditions: highest test concentration 4760 ng/mL
Method in brief: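 Cells seeded at 25 000/well and allowed 24 h to reach confluence. Test compound was then added and incubated 48 h. Viable cells were counted by a modified neutral red uptake method. The panel was four human cancer lines and two noncancerous mammalian kidney lines. Doxorubicin served as positive control and DMSO as negative control.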

[4] = tested on: L. donovani promastigotes; assay: in vitro antileishmanial activity, alamarBlue assay; assay type: cell-based, Leishmania donovani; conditions: Leishmania donovani, 48 h; for IC50: read-out: L. donovani IC50, promastigotes, 48 h; for IC90: read-out: L. donovani IC90, promastigotes, 48 h
[5] = tested on: C. albicans ATCC90028; assay: in vitro antifungal activity; assay type: cell-based, Candida albicans; conditions: Candida albicans; for IC50: ATCC90028, read-out: C. albicans IC50; for MFC: ATCC90028, read-out: C. albicans MFC; for MIC: ATCC90028, read-out: C. albicans MIC
Method in brief: (§1)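 Modified NCCLS broth method in Sabouraud dextrose. Inoculum set by OD630 to 1.5 × 10^3 CFU/mL. Test compound serially diluted in 20% DMSO/saline, duplicate wells, up to 20 μg/mL. Incubated 70–74 h at 35 °C; 530 nm read before and after. IC50 is 50% growth inhibition; MIC is no detectable growth. MFC from clear wells subcultured on agar. Amphotericin B control.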

[6] = tested on: C. neoformans ATCC90113; assay: in vitro antifungal activity; assay type: cell-based, Cryptococcus neoformans; conditions: Cryptococcus neoformans; for IC50: ATCC90113, read-out: C. neoformans IC50; for MFC: ATCC90113, read-out: C. neoformans MFC; for MIC: ATCC90113, read-out: C. neoformans MIC
Method in brief: as §1

[7] = tested on: A. fumigatus ATCC 90906; assay: in vitro antifungal activity; assay type: cell-based, Aspergillus fumigatus; conditions: Aspergillus fumigatus; for IC50: ATCC90906, read-out: A. fumigatus IC50; for MFC: ATCC90906, read-out: A. fumigatus MFC; for MIC: ATCC90906, read-out: A. fumigatus MIC
Method in brief: as §1

[8] = tested on: SA (ATCC29213); assay: in vitro antibacterial activity; assay type: cell-based; conditions: Staphylococcus aureus; for IC50: ATCC29213, read-out: IC50 (concentration that affords 50% growth inhibition), SA; for MBC: ATCC29213, read-out: MBC (minimum bactericidal concentration), SA; for MIC: ATCC29213, read-out: MIC, SA
Method in brief: (§2)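 Test compound serially diluted in 20% DMSO/saline and plated in duplicate, up to 20 μg/mL. Inoculum in cation-adjusted Mueller–Hinton broth, pH 7.3, set by OD630 to 5 × 10^5 CFU/mL. Incubated 16–20 h at 35 °C; 530 nm read before and after. IC50 is 50% growth inhibition; MIC is no detectable growth. MBC from clear wells subcultured on agar. Ciprofloxacin control.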

[9] = tested on: MRSA (ATCC33591); assay: in vitro antibacterial activity; assay type: cell-based, methicillin-resistant Staphylococcus aureus; conditions: Staphylococcus aureus, ATCC33591|MRSA, read-out: MIC, MRSA
Method in brief: as §2

[10] = tested on: M. intracellulare (ATCC23068); assay: in vitro antibacterial activity, modified alamarBlue procedure; assay type: cell-based, Mycobacterium intracellulare; conditions: Mycobacterium intracellulare; for IC50: ATCC23068, read-out: IC50 (concentration that affords 50% growth inhibition), M. intracellulare; for MBC: ATCC23068, read-out: MBC (minimum bactericidal concentration), M. intracellulare; for MIC: ATCC23068, read-out: MIC, M. intracellulare
Method in brief: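 Modified alamarBlue microplate method. Test compound serially diluted in 20% DMSO/saline, duplicate wells, up to 20 μg/mL. Inoculum 2.0 × 10^6 CFU/mL in Middlebrook 7H9 with OADC, pH 7.3, containing 5% alamarBlue. Incubated 70–74 h at 37 °C, 10% CO2; fluorescence 544ex/590em read before and after. MIC: no blue-to-pink change. MBC by subculturing blue wells on agar. Ciprofloxacin control.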

Compound	IC50 [1] [µg/mL]	IC50 [2] [µg/mL]	cytotoxicity CTX [3]	IC50 [4] [µg/mL]	IC90 [4] [µg/mL]	IC50 [5] [µg/mL]	MFC [5] [µg/mL]	MIC [5] [µg/mL]	IC50 [6] [µg/mL]	MFC [6] [µg/mL]	MIC [6] [µg/mL]	IC50 [7] [µg/mL]	MFC [7] [µg/mL]	MIC [7] [µg/mL]	IC50 [8] [µg/mL]	MBC [8] [µg/mL]	MIC [8] [µg/mL]	MIC [9] [µg/mL]	IC50 [10] [µg/mL]	MBC [10] [µg/mL]	other results
CCCCCOc1c(OC)cc(NC(C)CCCNC(=O)C(N)CC(C)C)c2nc(C(C)(C)C)ccc12 (stereo not drawn) [compound 95, 2-Amino-N-(4-(2-tert-butyl-6-methoxy-5-(pentyloxy)quinolin-8-ylamino)pentyl)-4-methylpentanamide]	3.5 (≈ 6.8 µM)	2.3 (≈ 4.47 µM)	NC (NC, not cytotoxic up to 4760 ng/mL (4.76 μg/mL))	3.5 (≈ 6.8 µM)	6.5 (≈ 12.6 µM)	18.4 (≈ 35.8 µM)	> 20	> 20	1.68 (≈ 3.26 µM)	2.5 (≈ 4.86 µM)	2.5 (≈ 4.86 µM)	> 20	> 20	> 20	2.56 (≈ 4.97 µM)	5 (≈ 9.71 µM)	5 (≈ 9.71 µM)	10 (≈ 19.4 µM)	12.6 (≈ 24.4 µM)	20 (≈ 38.9 µM)	MIC [10]: 20 µg/mL (≈ 38.9 µM)
CCCCCCCOc1c(OC)cc(NC(C)CCCNC(=O)C(N)Cc2cc3ccccc3[nH]2)c2nc(C(C)(C)C)ccc12 (stereo not drawn) [compound 115, 2-Amino-N-(4-(2-tert-butyl-5-(heptyloxy)-6-methoxyquinolin-8-ylamino)pentyl)-3-(1H-indol-2-yl)propanamide]	3.3 (≈ 5.36 µM)	2.8 (≈ 4.55 µM)	NC (NC, not cytotoxic up to 4760 ng/mL (4.76 μg/mL))	19 (≈ 30.9 µM)	32 (≈ 52 µM)	> 20	> 20	> 20	1.36 (≈ 2.21 µM)	2.5 (≈ 4.06 µM)	2.5 (≈ 4.06 µM)	> 20	> 20	> 20	4.56 (≈ 7.4 µM)	10 (≈ 16.2 µM)	10 (≈ 16.2 µM)	5 (≈ 8.12 µM)	8.74 (≈ 14.2 µM)	20 (≈ 32.5 µM)	MIC [10]: 10 µg/mL (≈ 16.2 µM)
CCCCCCCOc1c(OC)cc(NC(C)CCCNC(=O)C(N)C(C)CC)c2nc(C(C)(C)C)ccc12 (stereo not drawn) [compound 114, 2-Amino-N-(4-(2-tert-butyl-5-(heptyloxy)-6-methoxyquinolin-8-ylamino)pentyl)-3-methylpentanamide]	4.5 (≈ 8.29 µM)	2.9 (≈ 5.34 µM)	NC (NC, not cytotoxic up to 4760 ng/mL (4.76 μg/mL))	3.8 (≈ 7 µM)	7 (≈ 12.9 µM)	14.2 (≈ 26.2 µM)	> 20	> 20	1.07 (≈ 1.97 µM)	2.5 (≈ 4.61 µM)	2.5 (≈ 4.61 µM)	> 20	> 20	> 20	2.19 (≈ 4.03 µM)	5 (≈ 9.21 µM)	5 (≈ 9.21 µM)	5 (≈ 9.21 µM)	5.63 (≈ 10.4 µM)	20 (≈ 36.8 µM)	MIC [10]: 10 µg/mL (≈ 18.4 µM)
CCCCCCOc1c(OC)cc(NC(C)CCCNC(=O)C(N)Cc2cnc[nH]2)c2nc(C(C)(C)C)ccc12 (stereo not drawn) [compound 105, 2-Amino-N-(4-(2-tert-butyl-5-(hexyloxy)-6-methoxyquinolin-8-ylamino)pentyl)-3-(1H-imidazole-5-yl)propanamide]	2.4 (≈ 4.34 µM)	1.7 (≈ 3.08 µM)	NC (NC, not cytotoxic up to 4760 ng/mL (4.76 μg/mL))	3.5 (≈ 6.33 µM)	7 (≈ 12.7 µM)	19.4 (≈ 35.1 µM)	> 20	> 20	> 20	> 20	> 20	> 20	> 20	> 20	2.79 (≈ 5.05 µM)	10 (≈ 18.1 µM)	5 (≈ 9.05 µM)	10 (≈ 18.1 µM)	5.94 (≈ 10.7 µM)	10 (≈ 18.1 µM)	MIC [10]: 10 µg/mL (≈ 18.1 µM)
CCCCCCOc1c(OC)cc(NC(C)CCCNC(=O)C(N)Cc2cc3ccccc3[nH]2)c2nc(C(C)(C)C)ccc12 (stereo not drawn) [compound 108, 2-Amino-N-(4-(2-tert-butyl-5-(hexyloxy)-6-methoxyquinolin-8-ylamino)pentyl)-3-(1H-indol-2-yl)propanamide]	> 4.76	> 4.76	NC (NC, not cytotoxic up to 4760 ng/mL (4.76 μg/mL))	19.1 (≈ 31.7 µM)	> 40	> 20	> 20	> 20	5.09 (≈ 8.46 µM)	10 (≈ 16.6 µM)	10 (≈ 16.6 µM)	> 20	> 20	> 20	4.98 (≈ 8.27 µM)	> 20	10 (≈ 16.6 µM)	10 (≈ 16.6 µM)	12.7 (≈ 21.2 µM)	20 (≈ 33.2 µM)	MIC [10]: 20 µg/mL (≈ 33.2 µM)
CCCCCCOc1c(OC)cc(NC(C)CCCN)c2nc(C(C)(C)C)cc(C)c12 (stereo not drawn) [compound 52, N^4-(5-Hexyloxy-2-tert-butyl-6-methoxy-4-methylquinolin-8-yl)pentane-1,4-diamine]	> 4.76	> 4.76	NC (NC, not cytotoxic up to 4760 ng/mL (4.76 μg/mL))	1.77 (≈ 4.12 µM)	2.55 (≈ 5.94 µM)	5.91 (≈ 13.8 µM)	10 (≈ 23.3 µM)	10 (≈ 23.3 µM)	0.84 (≈ 1.96 µM)	2.5 (≈ 5.82 µM)	1.25 (≈ 2.91 µM)	19 (≈ 44.2 µM)	> 20	> 20	2.83 (≈ 6.59 µM)	5 (≈ 11.6 µM)	5 (≈ 11.6 µM)	5 (≈ 11.6 µM)	3.43 (≈ 7.98 µM)	5 (≈ 11.6 µM)	MIC [10]: 5 µg/mL (≈ 11.6 µM)
CCCCCCOc1c(OC)cc(NC(C)CCCNC(=O)C(C)N)c2nc(C(C)(C)C)ccc12 (stereo not drawn) [compound 107, 2-Amino-N-(4-(2-tert-butyl-5-(hexyloxy)-6-methoxyquinolin-8-ylamino)pentyl)-propanamide]	> 4.76	> 4.76	NC (NC, not cytotoxic up to 4760 ng/mL (4.76 μg/mL))	17.1 (≈ 35.2 µM)	37.3 (≈ 76.7 µM)	> 20	> 20	> 20	> 20	> 20	> 20	> 20	> 20	> 20	> 20	> 20	> 20	> 20	> 20	> 20	MIC [10]: > 20 µg/mL
CCCCCOc1c(OC)cc(NC(C)CCCNC(=O)C(N)Cc2cc3ccccc3[nH]2)c2nc(C(C)(C)C)ccc12 (stereo not drawn) [compound 98, 2-Amino-N-(4-(2-tert-butyl-6-methoxy-5-(pentyloxy)quinolin-8-ylamino)pentyl)-3-(1H-indol-2-yl)propanamide]	> 4.76	> 4.76	NC (NC, not cytotoxic up to 4760 ng/mL (4.76 μg/mL))	1.81 (≈ 3.08 µM)	2.93 (≈ 4.98 µM)	18.8 (≈ 31.9 µM)	> 20	> 20	1.21 (≈ 2.06 µM)	2.5 (≈ 4.25 µM)	2.5 (≈ 4.25 µM)	> 20	> 20	> 20	1.95 (≈ 3.32 µM)	10 (≈ 17 µM)	5 (≈ 8.51 µM)	5 (≈ 8.51 µM)	8.47 (≈ 14.4 µM)	20 (≈ 34 µM)	MIC [10]: 10 µg/mL (≈ 17 µM)
